Molecules are shown by their SMILES. pIC50: −log10 of the molar value. In brackets after ≈: the same amount, converted by molar mass.

The text below walks through data of ChEMBL document CHEMBL1134493, “2-(2-Oxo-1,4-dihydro-2H-quinazolin-3-yl)- and 2-(2,2-dioxo-1,4-dihydro-2H-2lambda6-benzo[1,2,6]thiadiazin-3-yl)-N-hydroxy-acetamides as potent and selective peptide deformylase inhibitors” (J Med Chem, 2001).

One assay deals with T1, Peptide deformylase (Escherichia coli, UniProt Q9JN24).
T1 sequence (Q9JN24 whole entry): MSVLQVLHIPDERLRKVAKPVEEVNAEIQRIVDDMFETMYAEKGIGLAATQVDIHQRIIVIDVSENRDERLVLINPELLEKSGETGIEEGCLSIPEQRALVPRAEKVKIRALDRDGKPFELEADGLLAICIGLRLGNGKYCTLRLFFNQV
Description: Inhibition of the isolated native Escherichia coli peptide deformylase (PDF).

The test system of the next assay is Escherichia coli. Put plainly: In vitro antibacterial activity against Escherichia coli. The format is functional. A digest of the protocol:
(§1)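 Broth microdilution MIC per NCCLS guidelines; strains from in-house collection (ATCC and hospital isolates) stored at -80 °C; E. coli tested as permeable outer-membrane mutant DC2. MIC taken as lowest concentration preventing visible growth after 18 to 24 h at 37 °C.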

In another assay the test system is Moraxella catarrhalis. Description: In vitro antibacterial activity against Moraxella catarrhalis RA21. The format is functional. A digest of the protocol:
as §1

In another assay the test system is Haemophilus influenzae. Put plainly: In vitro antibacterial activity against Haemophilus influenzae 11. It is filed as functional. The method in brief:
as §1

The target in assay [1] is T2, Endothelin-converting enzyme 1 (Homo sapiens, UniProt P42892).
T2 sequence (P42892 whole entry): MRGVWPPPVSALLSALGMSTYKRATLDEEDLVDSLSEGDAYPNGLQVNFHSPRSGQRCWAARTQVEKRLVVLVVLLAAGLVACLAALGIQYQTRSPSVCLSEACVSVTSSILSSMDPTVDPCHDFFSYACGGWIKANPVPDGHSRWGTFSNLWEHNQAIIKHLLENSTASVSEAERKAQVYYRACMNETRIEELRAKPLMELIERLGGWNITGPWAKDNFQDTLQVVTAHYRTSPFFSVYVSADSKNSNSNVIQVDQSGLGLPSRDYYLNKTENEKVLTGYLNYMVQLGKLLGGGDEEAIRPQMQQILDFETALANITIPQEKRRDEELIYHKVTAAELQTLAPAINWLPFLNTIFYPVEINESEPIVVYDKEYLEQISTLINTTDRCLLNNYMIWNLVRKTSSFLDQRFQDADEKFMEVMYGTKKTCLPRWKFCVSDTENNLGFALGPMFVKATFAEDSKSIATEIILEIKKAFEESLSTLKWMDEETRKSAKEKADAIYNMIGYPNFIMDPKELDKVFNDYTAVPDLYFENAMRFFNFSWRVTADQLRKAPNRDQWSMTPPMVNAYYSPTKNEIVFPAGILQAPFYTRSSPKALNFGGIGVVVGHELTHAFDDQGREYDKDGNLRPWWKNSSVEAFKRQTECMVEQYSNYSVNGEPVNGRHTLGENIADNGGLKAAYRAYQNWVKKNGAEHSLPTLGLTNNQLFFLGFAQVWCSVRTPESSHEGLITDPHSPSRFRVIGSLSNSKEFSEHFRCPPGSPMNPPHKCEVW
Description: Inhibition against endothelin-converting enzyme.

Assay [2] addresses Angiotensin-converting enzyme (Homo sapiens, UniProt P12821). Put plainly: Inhibition against angiotensin I converting enzyme.
For the next assay, the target named is Neprilysin (Homo sapiens, UniProt P08473). Put plainly: Inhibition against neutral endopeptidase.
Assay [3] concerns the target Macrophage metalloelastase (Homo sapiens, UniProt P39900). Description: Inhibition of human macrophage elastase, matrix metalloprotease-12 (MMP-12).
The next assay deals with Collagenase 3 (Homo sapiens, UniProt P45452). Description: Inhibition of Collagenase-3, matrix metalloprotease-13 (MMP-13).

Chain of Angiotensin-converting enzyme (P12821 whole entry): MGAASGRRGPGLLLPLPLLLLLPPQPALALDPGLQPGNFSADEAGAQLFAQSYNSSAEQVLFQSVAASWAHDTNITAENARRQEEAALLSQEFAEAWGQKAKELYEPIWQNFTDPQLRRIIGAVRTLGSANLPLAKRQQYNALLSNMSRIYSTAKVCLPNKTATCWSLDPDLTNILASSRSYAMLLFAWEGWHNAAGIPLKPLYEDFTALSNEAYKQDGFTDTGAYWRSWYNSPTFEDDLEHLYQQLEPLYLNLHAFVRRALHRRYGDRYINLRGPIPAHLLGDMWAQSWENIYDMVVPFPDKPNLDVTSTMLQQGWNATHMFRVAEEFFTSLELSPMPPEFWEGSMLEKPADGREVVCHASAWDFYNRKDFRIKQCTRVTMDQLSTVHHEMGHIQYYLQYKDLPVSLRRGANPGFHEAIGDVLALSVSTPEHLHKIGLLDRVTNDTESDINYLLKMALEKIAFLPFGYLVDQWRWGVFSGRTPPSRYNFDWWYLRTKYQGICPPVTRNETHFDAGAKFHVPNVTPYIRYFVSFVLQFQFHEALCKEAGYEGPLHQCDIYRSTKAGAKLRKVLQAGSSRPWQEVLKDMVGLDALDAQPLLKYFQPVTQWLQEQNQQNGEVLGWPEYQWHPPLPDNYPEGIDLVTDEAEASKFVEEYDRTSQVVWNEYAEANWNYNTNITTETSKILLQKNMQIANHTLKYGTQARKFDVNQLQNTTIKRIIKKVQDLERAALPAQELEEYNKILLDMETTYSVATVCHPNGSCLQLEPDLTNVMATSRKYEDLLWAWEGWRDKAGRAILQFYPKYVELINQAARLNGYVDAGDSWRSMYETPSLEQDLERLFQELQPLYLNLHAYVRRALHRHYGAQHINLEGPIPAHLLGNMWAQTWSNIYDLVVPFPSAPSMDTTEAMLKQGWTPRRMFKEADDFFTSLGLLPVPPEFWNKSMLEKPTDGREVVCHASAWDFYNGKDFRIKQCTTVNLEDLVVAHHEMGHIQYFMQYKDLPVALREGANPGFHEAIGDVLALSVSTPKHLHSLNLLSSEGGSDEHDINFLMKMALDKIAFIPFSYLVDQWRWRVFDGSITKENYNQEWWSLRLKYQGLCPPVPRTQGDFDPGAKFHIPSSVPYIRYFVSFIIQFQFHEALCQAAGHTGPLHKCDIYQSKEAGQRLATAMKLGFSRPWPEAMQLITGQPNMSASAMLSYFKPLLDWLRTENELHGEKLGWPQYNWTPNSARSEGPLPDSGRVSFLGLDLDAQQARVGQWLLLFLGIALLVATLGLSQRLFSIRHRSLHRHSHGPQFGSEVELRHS
Chain of Macrophage metalloelastase (P39900 whole entry): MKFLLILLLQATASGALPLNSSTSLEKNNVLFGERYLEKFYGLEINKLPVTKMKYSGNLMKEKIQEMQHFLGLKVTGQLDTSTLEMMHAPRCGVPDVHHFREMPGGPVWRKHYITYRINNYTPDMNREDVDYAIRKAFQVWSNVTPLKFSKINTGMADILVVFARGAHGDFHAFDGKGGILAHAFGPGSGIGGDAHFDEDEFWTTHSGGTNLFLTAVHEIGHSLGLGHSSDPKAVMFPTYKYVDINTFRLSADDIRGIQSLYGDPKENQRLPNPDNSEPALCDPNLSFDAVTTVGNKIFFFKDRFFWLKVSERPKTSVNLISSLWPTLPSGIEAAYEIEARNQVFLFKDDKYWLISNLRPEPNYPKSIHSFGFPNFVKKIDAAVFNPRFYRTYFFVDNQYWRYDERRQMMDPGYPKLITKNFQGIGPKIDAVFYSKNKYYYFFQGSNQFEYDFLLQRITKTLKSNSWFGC
Chain of Neprilysin (P08473 whole entry): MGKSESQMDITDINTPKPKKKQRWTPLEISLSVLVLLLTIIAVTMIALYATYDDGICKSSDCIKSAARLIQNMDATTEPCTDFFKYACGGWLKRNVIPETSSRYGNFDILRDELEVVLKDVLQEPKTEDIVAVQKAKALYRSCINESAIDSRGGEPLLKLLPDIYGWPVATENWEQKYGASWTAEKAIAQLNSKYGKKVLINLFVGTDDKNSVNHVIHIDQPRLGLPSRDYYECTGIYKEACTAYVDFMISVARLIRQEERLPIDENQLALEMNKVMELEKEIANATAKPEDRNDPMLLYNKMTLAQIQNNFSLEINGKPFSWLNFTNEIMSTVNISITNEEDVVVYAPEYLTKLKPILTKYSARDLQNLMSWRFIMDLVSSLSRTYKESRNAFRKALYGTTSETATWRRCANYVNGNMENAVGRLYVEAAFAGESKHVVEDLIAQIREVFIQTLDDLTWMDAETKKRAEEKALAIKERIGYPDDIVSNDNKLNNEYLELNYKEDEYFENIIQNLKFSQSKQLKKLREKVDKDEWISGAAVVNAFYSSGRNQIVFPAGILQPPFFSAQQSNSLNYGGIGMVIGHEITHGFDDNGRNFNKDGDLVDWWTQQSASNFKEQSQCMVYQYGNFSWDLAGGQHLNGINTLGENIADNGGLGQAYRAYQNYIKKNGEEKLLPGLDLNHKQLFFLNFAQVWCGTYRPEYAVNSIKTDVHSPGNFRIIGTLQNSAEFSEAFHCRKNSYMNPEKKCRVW

Turning to `NNC(=O)CN1Cc2c(Cl)cccc2NC1=O`, the pIC50 (usually the IC50 on a negative log10 scale, so that one unit is a factor of ten) at Peptide deformylase is 4.57. Also, the MIC in the assay on Escherichia coli was found to be 50 µg/mL (≈ 196 µM).

`O=C(CN1Cc2c(Cl)cccc2N(CC2CC2)S1(=O)=O)NO` gave a pIC50 at Peptide deformylase of 6.96. For the same compound, the MIC against Moraxella catarrhalis is 4 µg/mL (≈ 11.6 µM); with Haemophilus influenzae, 64 µg/mL (≈ 185 µM); against Escherichia coli, greater than 64 µg/mL.

For `O=C(CN1Cc2c(Cl)cccc2NS1(=O)=O)NO`, the pIC50 was 6.92 at Peptide deformylase; less than 5.00 in assay [1]; less than 4.00 in [2]; less than 4.00 against Neprilysin; less than 4.00 in assay [3]; less than 6.30 against Collagenase 3. In addition, the MIC in the assay on Moraxella catarrhalis is 8 µg/mL (≈ 27.4 µM); with Haemophilus influenzae, 16 µg/mL (≈ 54.8 µM); against Escherichia coli, greater than 64 µg/mL.

In the case of `O=C(CN1Cc2c(Cl)cccc2N(CCCc2ccccc2)S1(=O)=O)NO`, the MIC with Moraxella catarrhalis is 8 µg/mL (≈ 19.5 µM); with Haemophilus influenzae, 32 µg/mL (≈ 78.1 µM); in the assay on Escherichia coli, greater than 64 µg/mL.

Consider `O=C(CN1Cc2ccccc2NS1(=O)=O)NO`, for which, on Peptide deformylase, the pIC50 was 6.12. Besides, the MIC in the assay with Moraxella catarrhalis, with Haemophilus influenzae and in the assay on Escherichia coli was greater than 64 µg/mL throughout.

Turning to `O=C(CN1Cc2c(Cl)cccc2N(Cc2ccccc2)S1(=O)=O)NO`, the MIC is 8 µg/mL (≈ 21 µM) with Moraxella catarrhalis, 32 µg/mL (≈ 83.8 µM) with Haemophilus influenzae and 64 µg/mL (≈ 168 µM) against Escherichia coli.

For `O=C(CN1Cc2c(F)cccc2NC1=O)NO`, the negative-log IC50 (pIC50) on Peptide deformylase is 6.06. The MIC is 16 µg/mL (≈ 66.9 µM) in the assay on Moraxella catarrhalis, 64 µg/mL (≈ 268 µM) against Haemophilus influenzae and greater than 64 µg/mL in the assay on Escherichia coli.

With `O=C(CN1Cc2c(Br)cccc2NC1=O)NO`, the pIC50 against Peptide deformylase is 7.31. For the same compound, the MIC in the assay on Moraxella catarrhalis turned out to be 4 µg/mL (≈ 13.3 µM); with Haemophilus influenzae, 16 µg/mL (≈ 53.3 µM); against Escherichia coli it was 32 µg/mL (≈ 107 µM).

For `O=C(CN1Cc2ccccc2NC1=O)NO`, the MIC against Moraxella catarrhalis, in the assay on Haemophilus influenzae and in the assay with Escherichia coli was greater than 64 µg/mL each time.

Compound `O=C(CN1Cc2c(cccc2C(F)(F)F)NS1(=O)=O)NO` gave a pIC50 on Peptide deformylase of 6.89. Moreover, the MIC in the assay with Moraxella catarrhalis is 8 µg/mL (≈ 24.6 µM); with Haemophilus influenzae, 32 µg/mL (≈ 98.4 µM); against Escherichia coli, greater than 64 µg/mL.

On Peptide deformylase, `O=C(CN1Cc2c(cccc2C(F)(F)F)NC1=O)NO` gave a pIC50 of 6.64. Moreover, the MIC was determined as 8 µg/mL (≈ 27.7 µM) in the assay with Moraxella catarrhalis, 64 µg/mL (≈ 221 µM) against Haemophilus influenzae and 64 µg/mL (≈ 221 µM) against Escherichia coli.

Regarding `O=C(CN1Cc2c(Cl)cccc2NC1=O)NO`, the pIC50 on Peptide deformylase was 6.51; in assay [1] it was less than 5.00; in assay [2], 4.05; against Neprilysin, less than 4.00; in [3], less than 4.00; at Collagenase 3, 6.34. In addition, the MIC came to 2 µg/mL (≈ 7.82 µM) with Moraxella catarrhalis, 8 µg/mL (≈ 31.3 µM) in the assay with Haemophilus influenzae and 16 µg/mL (≈ 62.6 µM) in the assay with Escherichia coli.

Take `O=C(CN1Cc2c(Br)cccc2N(CC2CC2)S1(=O)=O)NO`: the MIC was determined as 1 µg/mL (≈ 2.56 µM) in the assay on Moraxella catarrhalis, 64 µg/mL (≈ 164 µM) in the assay on Haemophilus influenzae and 64 µg/mL (≈ 164 µM) in the assay with Escherichia coli.

Regarding `O=C(CN1Cc2c(F)cccc2NS1(=O)=O)NO`, the pIC50 against Peptide deformylase was 6.06. Moreover, the MIC with Moraxella catarrhalis, against Haemophilus influenzae and in the assay with Escherichia coli was greater than 64 µg/mL in each case.

`O=C(CN1Cc2c(Br)cccc2NS1(=O)=O)NO` had a pIC50 against Peptide deformylase of 7.01. In addition, the MIC in the assay with Moraxella catarrhalis was 4 µg/mL (≈ 11.9 µM); against Haemophilus influenzae, greater than 64 µg/mL; in the assay on Escherichia coli, 32 µg/mL (≈ 95.2 µM).

Turning to `CCCCN1c2cccc(Cl)c2CN(CC(=O)NO)S1(=O)=O`, the negative logarithm of the IC50 (pIC50) on Peptide deformylase is 6.23. Also, the MIC in the assay on Moraxella catarrhalis is 2 µg/mL (≈ 5.75 µM); against Haemophilus influenzae it was 64 µg/mL (≈ 184 µM); against Escherichia coli, greater than 64 µg/mL.
